Test results: paper PMC7325368 (Journal of Clinical Oncology, 2020)
pIC50: −log10 of the molar value. Values joined by “and” are separate entries in the source; they are usually repeats but may differ in a detail not shown here. Equal entries are not always repeated. Where two headings read alike, the source gives them in different places.

Key:
B-RAF–mutated melanoma = conditions: patients with B-RAF–mutated melanoma ref 12, 33; cited from earlier work
VEGFR2 = conditions: inhibition of VEGFR2 ref 15; cited from earlier work
[1] = tested on: B-RAF– or K-RAS/N-RAS–mutated solid tumors; type: in vivo, human
Summary of the method: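 Oral test compound once daily: escalation cohorts at 5–60 mg; expansion at 30 mg/d in 21-day cycles in patients with B-RAF or K-RAS/N-RAS mutations. Treatment continued until unacceptable toxicity or withdrawal, with treatment beyond progression allowed if clinically beneficial. Response and stable disease scored per RECIST v1.1, investigator-assessed in expansion. Time-to-event end points summarized by Kaplan-Meier estimators.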

[2] = tested on: EGFR, DDR1, DDR2, EPHA3, FLT3, VEGFR2, ABL1, RET, EPHGA7, EPHB2, MNK2, and ZAK; conditions: EPHGA7, EPHB2, MNK2, ZAK ref 15; cited from earlier work
[3] = tested on: patients with advanced/metastatic solid tumors; assay: Safety and tolerability; type: in vivo, human
[4] = Plasma pharmacokinetics in patients; type: in vivo; conditions: human
Summary of the method: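 Oral test compound given as a single dose on cycle 1, day 1, then a 2-day treatment-free period for single-dose PK sampling, then once daily on days 4–24 and continuously in 21-day cycles. Doses were 10–60 mg. Plasma was sampled at prespecified time points on cycle 1, day 1 and cycle 2, day 1. Accumulation ratios for Cmax, AUC0-9 and AUC0-24 were taken as cycle 2/cycle 1.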

[5] = tested on: K-RAS/N-RAS–mutated solid tumors; assay: Antitumor activity; type: in vivo, human
[6] = tested on: tumor FDG uptake in patients with solid tumors; assay: FDG-PET-CT scans; type: in vivo, human
Summary of the method: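 Exploratory FDG uptake measured by FDG-PET-CT at screening and again on cycle 2, day 1 (± 3 days) in patients receiving the oral test compound once daily in 21-day cycles. Each patient's on-treatment uptake category was compared with the baseline scan.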

[7] = tested on: B-RAF–mutated solid tumors; assay: Antitumor activity; type: in vivo, human
[8] = Dose Expansion (n = 96), 30 mg/d
[9] = K-RAS^mut/N-RAS^mut patients (n = 66), both phases
[10] = cycle 2, day 1, 34 patients (7 missing postbaseline results)
[11] = cycle 2, day 1 vs baseline, 1 patient
[12] = B-RAF^mut patients (n = 53), both phases

CC(C)(C)c1nc(-c2cccc(NS(=O)(=O)c3c(F)cccc3F)c2F)c(-c2ccnc(N)n2)s1 [dabrafenib]
DCR (B-RAF–mutated melanoma): 91% | ORR (B-RAF–mutated melanoma): 50%

O=C1CCc2c(Oc3ccc4c(c3)[C@@H]3[C@H](O4)[C@H]3c3nc4ccc(C(F)(F)F)cc4[nH]3)ccnc2N1 [lifirafenib]
pIC50 (VEGFR2): 6.97 | Patients with confirmed clinical responses ([1]; dose escalation, n = 3, all had FDG-PET-CT responses): 8.6% | Median DoR ([1]; dose escalation, 95% CI, 6.8 to 31.7 months): 31.7 months | Median DoR ([1]; dose expansion, 95% CI, 1.9 months to not reached): 11.1 months | Median duration of SD ([1]; dose expansion, 95% CI, 3.5 to 4.9 months): 4.1 months | IC50s relative to that for B-RAF^V600E [2]: ≤ 10 fold | Patients with dose interruptions/reductions as a result of drug toxicity ([3]; 40 mg/d, typically between days 13 and 28 of cycle 1): 70% | TEAE Abdominal pain, upper, Any Grade ([3]; Dose Escalation (n = 35)): 4 (11.4) No. (%) | TEAE Abdominal pain, upper, Grade ≥ 3 ([3]; Dose Escalation (n = 35)): 0 (0.0) No. (%) | TEAE Gastroesophageal reflux disease, Any Grade ([3]; Dose Escalation (n = 35)): 6 (17.1) No. (%) | TEAE Gastroesophageal reflux disease, Grade ≥ 3 ([3]; Dose Escalation (n = 35)): 0 (0.0) No. (%) | TEAE Musculoskeletal chest pain, Any Grade ([3]; Dose Escalation (n = 35)): 6 (17.1) No. (%) | TEAE Musculoskeletal chest pain, Grade ≥ 3 ([3]; Dose Escalation (n = 35)): 0 (0.0) No. (%) | TEAE Palmoplantar erythrodysesthesia syndrome, Any Grade ([3]; Dose Escalation (n = 35)): 11 (31.4) No. (%) | TEAE Palmoplantar erythrodysesthesia syndrome, Grade ≥ 3 ([3]; Dose Escalation (n = 35)): 2 (5.7) No. (%) | TEAE Upper respiratory tract infection, Any Grade ([3]; Dose Escalation (n = 35)): 6 (17.1) No. (%) | TEAE Upper respiratory tract infection, Grade ≥ 3 ([3]; Dose Escalation (n = 35)): 0 (0.0) No. (%) | TEAE Urinary tract infection, Any Grade ([3]; Dose Escalation (n = 35)): 4 (11.4) No. (%) | TEAE Urinary tract infection, Grade ≥ 3 ([3]; Dose Escalation (n = 35)): 0 (0.0) No. (%) | TEAE γ-Glutamyl transferase increase, Any Grade ([3]; Dose Escalation (n = 35)): 6 (17.1) No. (%) | TEAE γ-Glutamyl transferase increase, Grade ≥ 3 ([3]; Dose Escalation (n = 35)): 4 (11.4) No. (%) | TEAE Abdominal pain, upper, Any Grade [3, 8]: 8 (8.3) No. (%) | TEAE Abdominal pain, upper, Grade ≥ 3 [3, 8]: 2 (2.1) No. (%) | TEAE Gastroesophageal reflux disease, Any Grade [3, 8]: 4 (4.2) No. (%) | TEAE Gastroesophageal reflux disease, Grade ≥ 3 [3, 8]: 0 (0.0) No. (%) | TEAE Musculoskeletal chest pain, Any Grade [3, 8]: 7 (7.3) No. (%) | TEAE Musculoskeletal chest pain, Grade ≥ 3 [3, 8]: 0 (0.0) No. (%) | TEAE Palmoplantar erythrodysesthesia syndrome, Any Grade [3, 8]: 20 (20.8) No. (%) | TEAE Palmoplantar erythrodysesthesia syndrome, Grade ≥ 3 [3, 8]: 1 (1.0) No. (%) | TEAE Upper respiratory tract infection, Any Grade [3, 8]: 5 (5.2) No. (%) | TEAE Upper respiratory tract infection, Grade ≥ 3 [3, 8]: 0 (0.0) No. (%) | TEAE Urinary tract infection, Any Grade [3, 8]: 10 (10.4) No. (%) | TEAE Urinary tract infection, Grade ≥ 3 [3, 8]: 1 (1.0) No. (%) | TEAE γ-Glutamyl transferase increase, Any Grade [3, 8]: 4 (4.2) No. (%) | TEAE γ-Glutamyl transferase increase, Grade ≥ 3 [3, 8]: 4 (4.2) No. (%) | Time to occurrence of dose-limiting thrombocytopenia ([3]; after initial dosing, dose escalation): 2-3 weeks | Patients who experienced reversible DLTs ([3]; among patients eligible for DLT assessment (n = 31), dose escalation): 6 patients | DLT: grade 3 increased ALT ([3]; dose escalation): 1 n | DLT: grade 4 thrombocytopenia ([3]; dose escalation): 5 n | Grade ≥ 3 treatment-related TEAE fatigue ([3]; dose escalation): 11.4% | Grade ≥ 3 treatment-related TEAE hypertension ([3]; dose escalation): 11.4% | Grade ≥ 3 treatment-related TEAE thrombocytopenia ([3]; dose escalation): 14.3% | Patients with TEAEs that led to discontinuation ([3]; dose escalation (n = 35), five patients): 14.3% | Patients with grade ≥ 3 TEAEs (including DLTs) ([3]; dose escalation, 26 patients): 74.3% | Share of patients reporting grade ≥ 3 TEAEs ([3]; dose escalation, 40, 50, and 60 mg/d cohorts): 61.5% | Share of patients reporting grade ≥ 3 TEAEs ([3]; dose escalation, lower-dose cohorts): 38.5% | Dose-limiting thrombocytopenia that occurred at 40 and 60 mg/d ([3]; dose escalation, n = 2 each (eighty percent)): 4 of 5 | Maximum tolerated dose (MTD) ([3]; dose escalation, once-daily oral dosing): 40 mg/day | Grade ≥ 3 treatment-related AE fatigue ([3]; dose expansion): 7.3% | Grade ≥ 3 treatment-related AE hypertension ([3]; dose expansion): 8.3% | Patients with TEAEs that led to discontinuation ([3]; dose expansion (n = 96), 19 patients): 19.8% | Patients with serious TEAEs ([3]; dose expansion (n = 96), 56 patients): 58.3% | Patients with grade ≥ 3 TEAEs ([3]; dose expansion (n = 96), 68 patients): 70.8% | Patients with AEs that led to a dose adjustment ([3]; dose expansion, fifty patients): 52% | Patients with TEAEs that led to death (considered unrelated to treatment) ([3]; dose expansion, four patients, 6 TEAEs): 4.2% | Cutaneous SCC or keratoacanthoma ([3]; during the entire study): not reported | DLTs that occurred at doses ≥ 40 mg/d ([3]; of 6 patients with DLTs, dose escalation): 5 patients | Time to platelet count recovery ([3]; platelet transfusion or prednisolone and withholding of lifirafenib): 6 to 20 days | half-life ([4]; oral): 15 to 59 h | Tmax ([4]; po): 3 h | Patients with confirmed PR ([5]; K-RAS codon 12–mutated NSCLC, 30 mg/d): 1 n | Patients with duration of treatment > 1 year ([5]; K-RAS mutations): 5 n | Patients with confirmed responses ([5]; K-RAS mutations, entire study): 2 patients | Responses ([5]; K-RAS/N-RAS–mutated colorectal cancer (n = 20)): No responses | Best overall response (confirmed): CR [5, 9]: 0 No. (%) | Best overall response (confirmed): NE/missing [5, 9]: 15 (22.7) No. (%) | Best overall response (confirmed): PD [5, 9]: 16 (24.2) No. (%) | Best overall response (confirmed): PR [5, 9]: 2 (3.0) No. (%) | Best overall response (confirmed): SD [5, 9]: 33 (50.0) No. (%) | Disease control rate (CR + PR + SD) [5, 9]: 35 (53.0) No. (%) | Objective response rate (CR + PR) [5, 9]: 2 (3.0) No. (%) | Patients with SD ([5]; K-RAS– or N-RAS–mutated CRC): Twelve | Patients with SD ([5]; K-RAS–mutated NSCLC (codon 12 mutated and K-RAS G13D, n = 1 each)): 2 patients | Patients with SD ([5]; K-RAS–mutated endometrial cancer (codon 12 mutated, n = 4; codon 2 mutated, n = 1)): 5 patients | Patients with confirmed PR ([5]; K-RAS–mutated endometrial cancer, 20 mg/d): 1 n | ORR ([5]; patients with K-RAS mutations, entire study): 3.4% | Patients with SD ([5]; patients with K-RAS mutations, entire study, 32 patients): 54.2% | Patients with high FDG uptake [6, 10]: 15 patients | Patients with low FDG uptake [6, 10]: 1 patient | Patients with moderate FDG uptake [6, 10]: 10 patients | Patients with no FDG uptake [6, 10]: 1 patient | Patients who changed from high to low FDG uptake [6, 11]: 2.9% | Patients who changed from low to no FDG uptake [6, 11]: 2.9% | Patients who changed from high to moderate FDG uptake ([6]; cycle 2, day 1 vs baseline, 7 patients): 20.6% | Patients with partial metabolic reduction per EORTC criteria ([6]; dose escalation): 11 patients | Patients with complete metabolic reduction ([6]; dose escalation, B-RAF mutation, 40 mg/d): 1 patient | Patients with partial/complete metabolic reductions by FDG-PET-CT scan ([6]; dose escalation, of 34 patients): 12 patients | Patients with partial/complete metabolic reduction who received ≥ 30 mg/d ([6]; of 12 patients with metabolic reductions): 11 patients | Patients with duration of treatment > 1 year ([7]; B-RAF mutations): 10 n | DCR ([7]; B-RAF^V600–mutated thyroid cancer (3 patients)): 100% | ORR ([7]; B-RAF^V600–mutated thyroid cancer, one of 3 patients confirmed PR): 33.3% | Best overall response (confirmed): CR [7, 12]: 1 (1.9) No. (%) | Best overall response (confirmed): NE/missing [7, 12]: 9 (17.0) No. (%) | Best overall response (confirmed): PD [7, 12]: 8 (15.1) No. (%) | Best overall response (confirmed): SD [7, 12]: 27 (50.9%) No. (%) and 27 (50.9) No. (%) | Disease control rate (CR + PR + SD) [7, 12]: 36 (67.9) No. (%) | Objective response rate (CR + PR) [7, 12]: 9 (17.0) No. (%) | Patients with confirmed PR ([7]; B-RAF–mutated thyroid cancer/PTC): 2 n | Patients with confirmed PR ([7]; human, in vivo): 1 n

CCCS(=O)(=O)Nc1ccc(F)c(C(=O)c2c[nH]c3ncc(-c4ccc(Cl)cc4)cc23)c1F [vemurafenib]
ORR (B-RAF–mutated melanoma): 48%
